Assay results reported in ChEMBL document CHEMBL4270548, “Discovery of a potent glucokinase activator with a favorable liver and pancreas distribution pattern for the treatment of type 2 diabetes mellitus” (Eur J Med Chem, 2018).

What was measured:
[1] = Ratio of AUC (0 to 1.5 hrs) in C57BL/6J mouse liver to pancreas at 10 mg/kg, po administered as single dose by LC/MS/MS analysis; format: ADME, organism-based; conditions: in vivo
[2] = AUC (0 to 1.5 hrs) in C57BL/6J mouse liver at 10 mg/kg, po administered as single dose by LC/MS/MS analysis; format: ADME, organism-based; set-up: time < 1.5 hr, dose 10 mg/kg, route oral; conditions: in vivo
[3] = Cytotoxicity against CHOK1 cells assessed as reduction in cell viability after 24 hrs by WST1 assay; format: cell-based, Cricetulus griseus; conditions: chinese hamster, CHO-K1 cells
In short: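 CHO-K1 cells plated at 6000/well in Ham's F12K with 2% FBS and 1 mM L-glutamine plus antibiotics, incubated overnight at 37 °C, 5% CO2. Exposed 24 h to compound at 1–100 µM final, with 1% DMSO vehicle and benzbromarone positive control. Viability read by WST-1.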

[4] = Ratio of AUC (0 to 1.5 hrs) in C57BL/6J mouse pancreas to plasma at 30 mg/kg, po administered as single dose by LC/MS/MS analysis; format: ADME, organism-based; conditions: pancreas and plasma, read-out: Ratio AUC
[5] = Ratio of AUC (0 to 1.5 hrs) in C57BL/6J mouse pancreas to plasma at 100 mg/kg, po administered as single dose by LC/MS/MS analysis; format: ADME, organism-based; conditions: pancreas and plasma, read-out: Ratio AUC
In short: (§1)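 Overnight-fasted male C57BL/6J mice (8 weeks) given a single oral dose (10, 30 or 100 mg/kg) in 0.1 w/v% Tween80 / 0.5 w/v% MC. Plasma taken via postcaval vein, liver and pancreas dissected and homogenized at 0.5, 1 and 1.5 h. LC/MS/MS with internal standard after acetonitrile/methanol extraction. AUC0-1.5h by trapezoidal rule, mean ± SD (n = 3). Kp = AUCtissue/AUCplasma. L/P = AUCliver/AUCpancreas.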

[6] = Ratio of AUC (0 to 1.5 hrs) in C57BL/6J mouse liver to pancreas at 30 mg/kg, po administered as single dose by LC/MS/MS analysis; format: ADME, organism-based; conditions: in vivo
[7] = Oral bioavailability in ICR mouse at 10 mg/kg administered as single dose by LC/MS/MS analysis; format: ADME, organism-based; conditions: in vivo
In short: (§2)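 Male ICR mice (8 weeks) fasted overnight and fed 7 h post-dose. Dosing was either a single IV dose of 2 mg/kg in saline or a single oral dose of 10 mg/kg in 0.5 w/v% MC. Orbital plexus blood was taken under anesthesia at serial times to 24 h. Plasma was extracted with acetonitrile/methanol plus internal standard and quantified by LC/MS/MS.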

[8] = AUC (0 to 1.5 hrs) in C57BL/6J mouse liver at 100 mg/kg, po administered as single dose by LC/MS/MS analysis; format: ADME, organism-based; set-up: time < 1.5 hr, dose 100 mg/kg, route oral; conditions: in vivo; in short: as §1
[9] = AUC (0 to 1.5 hrs) in C57BL/6J mouse plasma at 100 mg/kg, po administered as single dose by LC/MS/MS analysis; format: ADME, organism-based; set-up: time < 1.5 hr, dose 100 mg/kg, route oral; in short: as §1
[10] = Cytotoxicity against rat primary hepatocytes assessed as reduction in cell viability after 24 hrs by AlamarBlue assay; format: cell-based, Hepatocyte
In short: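 Hepatocytes isolated from male SD rats (7 weeks) by two-step collagenase perfusion. Seeded at 2–3×10^4/well on collagen in modified WE medium with 10% FBS, dexamethasone and insulin, switched to serum-free medium at 4 h. At 20–24 h exposed 24 h to 1–100 µM final, 1% DMSO vehicle. Viability read by alamarBlue.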

[11] = Ratio of AUC (0 to 1.5 hrs) in C57BL/6J mouse liver to pancreas at 100 mg/kg, po administered as single dose by LC/MS/MS analysis; format: ADME, organism-based; conditions: in vivo; in short: as §1
[12] = AUC (0 to 1.5 hrs) in C57BL/6J mouse plasma at 30 mg/kg, po administered as single dose by LC/MS/MS analysis; format: ADME, organism-based; set-up: dose 30 mg/kg, time < 1.5 hr, route oral
[13] = AUC (0 to infinity) in ICR mouse at 2 mg/kg, iv administered as single dose by LC/MS/MS analysis; format: ADME, organism-based; set-up: dose 2 mg/kg, route intravenous, time infinity; conditions: in vivo; in short: as §2
[14] = AUC (0 to 1.5 hrs) in C57BL/6J mouse pancreas at 30 mg/kg, po administered as single dose by LC/MS/MS analysis; format: ADME, organism-based; set-up: time < 1.5 hr, dose 30 mg/kg, route oral; conditions: in vivo
[15] = Terminal half life in ICR mouse at 10 mg/kg, po administered as single dose by LC/MS/MS analysis; format: ADME, organism-based; conditions: in vivo, read-out: beta t1/2 (converted); in short: as §2
[16] = Ratio of AUC (0 to 1.5 hrs) in C57BL/6J mouse pancreas to plasma at 10 mg/kg, po administered as single dose by LC/MS/MS analysis; format: ADME, organism-based; conditions: pancreas and plasma, read-out: Ratio AUC
[17] = Terminal half life in ICR mouse at 2 mg/kg, iv administered as single dose by LC/MS/MS analysis; format: ADME, organism-based; conditions: in vivo, read-out: beta t1/2 (converted); in short: as §2
[18] = AUC (0 to 1.5 hrs) in C57BL/6J mouse plasma at 10 mg/kg, po administered as single dose by LC/MS/MS analysis; format: ADME, organism-based; set-up: time < 1.5 hr, dose 10 mg/kg, route oral
[19] = AUC (0 to infinity) in ICR mouse at 10 mg/kg, po administered as single dose by LC/MS/MS analysis; format: ADME, organism-based; set-up: dose 10 mg/kg, route oral, time infinity; conditions: in vivo; in short: as §2
[20] = Tmax in ICR mouse at 10 mg/kg, po administered as single dose by LC/MS/MS analysis; format: ADME, organism-based; conditions: in vivo; in short: as §2
Mus musculus [21] = test: Toxicity in C57BL/6J mouse assessed as hypoglycemia at <100 mg/kg, po measured up to 300 mins by glucometric method; format: organism-based; conditions: in vivo, 5 h
In short: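 Male C57BL/6J mice (8 weeks) fasted 2 h and dosed orally at time 0 (n = 8/group). Tail vein glucose measured by glucometer at 0, 60, 120, 180, 240 and 300 min. Hypoglycemia defined as plasma glucose < 60 mg/dL. Mean ± SEM, Dunnett's test.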

[22] = biological target: Voltage-gated inwardly rectifying potassium channel KCNH2 (Homo sapiens, UniProt Q12809); test: Inhibition of human ERG expressed in HEK293 cells at -80 holding potential by whole patch clamp assay; format: cell-based
Chain of Voltage-gated inwardly rectifying potassium channel KCNH2 (Q12809 whole entry, the tested form may be a part): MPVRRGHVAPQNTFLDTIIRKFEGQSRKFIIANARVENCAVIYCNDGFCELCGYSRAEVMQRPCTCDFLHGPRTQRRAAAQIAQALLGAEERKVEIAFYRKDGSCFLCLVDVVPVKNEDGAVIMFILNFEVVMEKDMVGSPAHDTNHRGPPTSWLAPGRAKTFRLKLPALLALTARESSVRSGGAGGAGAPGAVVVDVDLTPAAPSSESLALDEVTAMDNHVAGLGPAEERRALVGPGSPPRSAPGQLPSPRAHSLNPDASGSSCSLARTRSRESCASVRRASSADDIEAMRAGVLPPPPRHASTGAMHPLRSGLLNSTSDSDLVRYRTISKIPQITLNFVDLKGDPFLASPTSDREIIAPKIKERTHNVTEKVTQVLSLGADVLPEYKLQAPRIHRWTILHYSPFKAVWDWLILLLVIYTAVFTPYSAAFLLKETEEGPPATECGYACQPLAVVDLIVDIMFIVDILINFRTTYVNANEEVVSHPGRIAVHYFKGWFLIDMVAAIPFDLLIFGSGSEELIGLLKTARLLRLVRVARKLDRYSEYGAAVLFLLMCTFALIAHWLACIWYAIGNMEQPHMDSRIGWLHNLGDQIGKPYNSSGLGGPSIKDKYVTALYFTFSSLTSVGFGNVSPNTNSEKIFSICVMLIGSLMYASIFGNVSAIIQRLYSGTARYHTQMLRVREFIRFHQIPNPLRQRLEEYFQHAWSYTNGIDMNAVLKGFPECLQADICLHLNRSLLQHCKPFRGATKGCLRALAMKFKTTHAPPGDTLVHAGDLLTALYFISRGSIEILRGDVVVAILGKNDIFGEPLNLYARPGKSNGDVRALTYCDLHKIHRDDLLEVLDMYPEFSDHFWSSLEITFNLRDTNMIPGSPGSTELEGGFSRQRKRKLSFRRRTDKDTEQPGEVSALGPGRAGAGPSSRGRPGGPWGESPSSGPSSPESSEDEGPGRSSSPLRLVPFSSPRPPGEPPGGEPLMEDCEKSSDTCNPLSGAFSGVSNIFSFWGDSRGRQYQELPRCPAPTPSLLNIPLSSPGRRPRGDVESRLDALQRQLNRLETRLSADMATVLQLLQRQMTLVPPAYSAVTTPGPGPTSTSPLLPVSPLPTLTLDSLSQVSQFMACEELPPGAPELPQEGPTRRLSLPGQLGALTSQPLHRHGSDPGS
In short: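 Whole-cell patch clamp on HEK293 stably expressing hERG, perfused at 26.0 ± 2.0 °C. Holding potential −80 mV. Steps to −40 to +20 mV for 1.5 s, then −50 mV for 1.5 s, repeated every 15 s. Concentrations 3–300 µM, 0.1% DMSO vehicle, E-4031 positive control.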

[23] = AUC (0 to 1.5 hrs) in C57BL/6J mouse liver at 30 mg/kg, po administered as single dose by LC/MS/MS analysis; format: ADME, organism-based; set-up: dose 30 mg/kg, time < 1.5 hr, route oral; conditions: in vivo
[24] = Ratio of AUC (0 to 1.5 hrs) in C57BL/6J mouse liver to plasma at 10 mg/kg, po administered as single dose by LC/MS/MS analysis; format: ADME, organism-based; conditions: liver and plasma, read-out: Ratio AUC
[25] = Ratio of AUC (0 to 1.5 hrs) in C57BL/6J mouse liver to plasma at 100 mg/kg, po administered as single dose by LC/MS/MS analysis; format: ADME, organism-based; conditions: liver and plasma, read-out: Ratio AUC; in short: as §1
[26] = Clearance in ICR mouse plasma at 2 mg/kg, iv administered as single dose by LC/MS/MS analysis; format: ADME, organism-based; in short: as §2
[27] = AUC (0 to 1.5 hrs) in C57BL/6J mouse pancreas at 100 mg/kg, po administered as single dose by LC/MS/MS analysis; format: ADME, organism-based; set-up: time < 1.5 hr, dose 100 mg/kg, route oral; conditions: in vivo; in short: as §1
Mus musculus [28] = test: Toxicity in ob/ob mouse assessed as effect on hepatic tryglyceride level at 10 to 30 mg/kg, po bid administered for 28 days measured up to post last dose; format: organism-based; conditions: in vivo, 672 h
In short: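 Male ob/ob mice (9 weeks) dosed orally twice daily for 4 weeks, vehicle 0.5% MC. Plasma glucose measured by portable glucometer at 2 and 4 weeks. Liver TG assessed at the end of treatment. Mean ± SEM (n = 10), Dunnett's test versus vehicle.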

[29] = Volume of distribution at steady state in ICR mouse at 2 mg/kg, iv administered as single dose by LC/MS/MS analysis; format: ADME, organism-based; conditions: in vivo, read-out: Vdss; in short: as §2
[30] = AUC (0 to 1.5 hrs) in C57BL/6J mouse pancreas at 10 mg/kg, po administered as single dose by LC/MS/MS analysis; format: ADME, organism-based; set-up: dose 10 mg/kg, time < 1.5 hr, route oral; conditions: in vivo
[31] = Cmax in ICR mouse at 10 mg/kg, po administered as single dose by LC/MS/MS analysis; format: ADME, organism-based; set-up: dose 10 mg/kg, route oral; conditions: in vivo; in short: as §2
[32] = Primary phase half life in ICR mouse at 2 mg/kg, iv administered as single dose by LC/MS/MS analysis; format: ADME, organism-based; conditions: in vivo, read-out: alphat1/2 (converted); in short: as §2
[33] = Ratio of AUC (0 to 1.5 hrs) in C57BL/6J mouse liver to plasma at 30 mg/kg, po administered as single dose by LC/MS/MS analysis; format: ADME, organism-based; conditions: liver and plasma, read-out: Ratio AUC

Ratio AUC [1]: 20.6
AUC [2]: 8910 ng·h/g
Kp [4]: 0.081
Kp [5]: 0.12
Ratio AUC [6]: 22.5
bioavailability [7]: 20%
AUC [8]: 148000 ng·h/g
AUC(0-t) at 1.5 h [9]: 86900 ng·h/mL
Ratio AUC [11]: 14
AUC(0-t) at 1.5 h [12]: 17700 ng·h/mL
AUC(0-inf) [13]: 8580 ng·h/mL
AUC [14]: 1430 ng·h/g
half-life [15]: 120 min
Kp [16]: 0.064
half-life [17]: 96 min
AUC(0-t) at 1.5 h [18]: 6750 ng·h/mL
AUC(0-inf) [19]: 8600 ng·h/mL
Tmax [20]: 15 min
AUC [23]: 32300 ng·h/g
Kp [24]: 1.3
Kp [25]: 1.7
clearance [26]: 3.88 mL/min/kg
AUC [27]: 10500 ng·h/g
Vd [29]: 0.31 L/kg
AUC [30]: 433 ng·h/g
Cmax [31]: 3020 ng/mL
half-life [32]: 28.2 min
Kp [33]: 1.6
Structure (SMILES): CCN(CC(=O)O)CC(=O)N1CCC[C@H]1c1cc(C(=O)Nc2ncc(F)s2)c(C)s1
CC50 at 24 h [3]: > 100 µM
CC50 at 24 h [10]: > 100 µM
Activity (Mus musculus [21]): Non-Toxic
IC50 [22]: > 300 µM
Activity (Mus musculus [28]): Non-Toxic
